Data from ChEMBL document CHEMBL2163260, “Synthesis and biological evaluation of antifungal derivatives of enfumafungin as orally bioavailable inhibitors of β-1,3-glucan synthase” (Bioorg Med Chem Lett, 2012).
In brackets after ≈: the same amount, converted by molar mass.

Key:
Candida albicans [1] = assay: Antifungal activity against Candida albicans MY1055 infected in DBA/2 mouse assessed as reduction in kidney fungal burden measured per gram of tissue at 6.25 mg/kg, po bid for 2 days post infection measured after 4 days relative to sham-treated control; format: functional
Outline: (§1)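 DBA/2 mice were given 3.0 × 10^4 CFU of C. albicans MY1055 iv into the lateral tail vein in 0.2 mL. Dosing ip or po, bid for 2 days, began 15–30 min after challenge, with a sham-treated control for each route and diluent. At day 4, paired kidneys (4–5 mice/group) were homogenized in saline, serially diluted and plated on SD agar (35 °C, 30–48 h). Mean CFU/g was compared with sham.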

Candida albicans [2] = assay: Antifungal activity against Candida albicans MY1055 infected in DBA/2 mouse assessed as reduction in kidney fungal burden measured per gram of tissue at 12.5 mg/kg, po bid for 2 days post infection measured after 4 days relative to sham-treated control; format: functional; outline: as §1
Candida albicans [3] = assay: Antifungal activity against Candida albicans MY1055 infected in DBA/2 mouse assessed as reduction in kidney fungal burden measured per gram of tissue at 25 mg/kg, po bid for 2 days post infection measured after 4 days relative to sham-treated control; format: functional; outline: as §1
Candida albicans [4] = assay: Antifungal activity against Candida albicans MY1055 infected in DBA/2 mouse assessed as reduction in kidney fungal burden measured per gram of tissue at 12.5 mg/kg, ip bid for 2 days post infection measured after 4 days relative to sham-treated control; format: functional; settings: route intraperitoneal; outline: as §1
Candida albicans [5] = assay: Antifungal activity against Candida albicans; format: functional
[6] = Inhibition of Candida albicans beta-1,3-glucan synthase assessed as [3H]UDPG incorporation after 60 mins by scintillation counting
Outline: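 C. albicans glucan synthase was incubated for 60 min at 22 °C in 50 mM HEPES pH 7.5 with 0.5 mM 3H-UDPG (6000–8000 dpm/nmol), 10% glycerol, 1.5 mg/mL BSA, 25 mM KF, 1 mM EDTA and GTP-γ-S. Enzyme was set to give 3–6 nmol incorporation. Compounds were added as threefold DMSO dilutions. The reaction was stopped with 20% TCA and chilled, and glucan was collected on GF/C filters, water-washed and scintillation counted.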

Mus musculus = assay: Dose normalised AUC in po dosed mouse; format: ADME, organism-based; settings: in vivo
[7] = Oral bioavailability in mouse; format: ADME, organism-based; settings: in vivo
[8] = Clearance in po dosed mouse; format: ADME, organism-based; settings: in vivo
Candida albicans [9] = assay: Antifungal activity against Candida albicans MY1055 after 24 hrs by NCCLS microdilution method; format: functional; settings: MY1055, 24 h
[10] = Inhibition of Candida albicans MY1055 beta-1,3-glucan synthase assessed as [3H]UDPG incorporation after 60 mins

Row | MIC (Candida albicans [5]) [µg/mL] | IC50 [6] [µg/mL] | AUC/dose (Mus musculus) [µM·kg·h/mg] | bioavailability [7] [%] | clearance [8] [mL/min/kg] | MIC (Candida albicans [9]) [µg/mL] | IC50 [10] [µg/mL] | Compound | deltalog10CFU (Candida albicans [1]) | deltalog10CFU (Candida albicans [2]) | deltalog10CFU (Candida albicans [3]) | deltalog10CFU (Candida albicans [4])
1 | 0.125 (≈ 0.172 µM) | 0.0064 (≈ 0.00879 µM) | – | – | – | – | – | CC(C)[C@@H](C)[C@@]1(C)CC[C@]2(C)[C@H]3CC[C@@H]4[C@@]5(COC[C@@]4(C)[C@@H](OC[C@@]4(C)CCCN4C)[C@H](n4ncnc4-c4ccncc4)C5)C3=CC[C@@]2(C)[C@@H]1C(=O)O | -0.9 | -1.4 | -2 | -1.8
2 | 0.03 (≈ 0.0403 µM) | 0.002 (≈ 0.00269 µM) | 0.62 | 42 | 16 | – | – | CN[C@@](C)(CO[C@H]1[C@H](n2ncnc2-c2ccncc2)C[C@@]23COC[C@]1(C)[C@@H]2CC[C@H]1C3=CC[C@@]2(C)[C@H](C(=O)O)[C@@](C)([C@H](C)C(C)C)CC[C@]12C)C(C)(C)C | -2.72 | -3.88 | -4.25 | -4.37
3 | 0.125 (≈ 0.175 µM) | 0.004 (≈ 0.0056 µM) | 0.06 | 4.7 | 19.2 | – | – | CC(C)[C@@H](C)[C@@]1(C)CC[C@]2(C)[C@H]3CC[C@@H]4[C@@]5(COC[C@@]4(C)[C@@H](OC[C@@]4(C)CCCN4)[C@H](n4ncnc4-c4ccncc4)C5)C3=CC[C@@]2(C)[C@@H]1C(=O)O | – | – | -2.16 | -2.83
4 | 0.5 (≈ 0.7 µM) | 0.019 (≈ 0.0266 µM) | 0.06 | 23 | 13.1 | – | – | CC(C)[C@@H](C)[C@@]1(C)CC[C@]2(C)[C@H]3CC[C@@H]4[C@@]5(COC[C@@]4(C)[C@@H](OC[C@H]4CCCN4C)[C@H](n4ncnc4-c4ccncc4)C5)C3=CC[C@@]2(C)[C@@H]1C(=O)O | -1.22 | -0.9 | -1.14 | -1.84
5 | 0.5 (≈ 0.714 µM) | 0.022 (≈ 0.0314 µM) | 0.03 | 1.7 | 16.3 | – | – | CC(C)[C@@H](C)[C@@]1(C)CC[C@]2(C)[C@H]3CC[C@@H]4[C@@]5(COC[C@@]4(C)[C@@H](OC[C@H]4CCCN4)[C@H](n4ncnc4-c4ccncc4)C5)C3=CC[C@@]2(C)[C@@H]1C(=O)O | -0.27 | -1.81 | -2.09 | -1.69
6 | 1 (≈ 1.4 µM) | 0.061 (≈ 0.0854 µM) | – | – | – | – | – | CC(C)[C@@H](C)[C@@]1(C)CC[C@]2(C)[C@H]3CC[C@@H]4[C@@]5(COC[C@@]4(C)[C@@H](OC[C@@H]4CCCN4C)[C@H](n4ncnc4-c4ccncc4)C5)C3=CC[C@@]2(C)[C@@H]1C(=O)O | – | – | – | –
7 | 1 (≈ 1.43 µM) | 0.018 (≈ 0.0257 µM) | – | – | – | – | – | CC(C)[C@@H](C)[C@@]1(C)CC[C@]2(C)[C@H]3CC[C@@H]4[C@@]5(COC[C@@]4(C)[C@@H](OC[C@@H]4CCCN4)[C@H](n4ncnc4-c4ccncc4)C5)C3=CC[C@@]2(C)[C@@H]1C(=O)O | -0.4 | -0.26 | -1.32 | -2.18
8 | – | – | – | – | – | 0.2 (≈ 0.282 µM) | 0.05 (≈ 0.0705 µM) | CC(=O)O[C@@H]1C[C@]23C4=CC[C@@]5(C)[C@H](C(=O)O)[C@@](C)([C@H](C)C(C)C)CC[C@]5(C)[C@H]4CC[C@H]2[C@@](C)(COC3O)[C@H]1O[C@@H]1O[C@H](CO)[C@@H](O)[C@H](O)[C@H]1O (stereo not given in full) [ENFUMAFUNGIN] | – | – | – | –
